Measured values as given in ChEMBL document CHEMBL1773023, “Potent and selective phosphopeptide mimetic prodrugs targeted to the Src homology 2 (SH2) domain of signal transducer and activator of transcription 3” (J Med Chem, 2011).
Active and inactive are the calls of the source. The calls are words filed in the database; no cut-off is given here.

How the values were obtained:
[1] = molecular target: T1, Signal transducer and activator of transcription 3 (Homo sapiens, UniProt P40763); experiment: Inhibition of IL6-induced SH2 domain of Stat3 phosphorylation at Tyr705 in human HEY cells up to 10 uM treated 1.5 hrs before IL6 challenge measured after 30 mins by Western blotting; format: cell-based
How it was run: (§1)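 Hey, MeWo and A375 cells (3×10^5/well, RPMI1640, overnight, fresh medium) given increasing prodrug concentrations for 2 h, with IL-6 10 ng/mL during the final 30 min; pStat3 and total Stat3 by Western blot.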

[2] = molecular target: T1, Signal transducer and activator of transcription 3; experiment: Inhibition of IL6-induced SH2 domain of Stat3 phosphorylation at Tyr705 in human MeWo cells up to 10 uM treated 1.5 hrs before IL6 challenge measured after 30 mins by Western blotting; format: cell-based; how it was run: as §1
[3] = molecular target: T1, Signal transducer and activator of transcription 3; experiment: Inhibition of EGF-induced SH2 domain of Stat3 phosphorylation at Tyr705 in human MDA-MB-468 cells at 5 uM treated 1.5 hrs before EGF challenge measured after 30 mins by Western blotting; format: cell-based
How it was run: (§2)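 MDA-MB-468 cells pretreated 1.5 h with prodrug (5 μM), then EGF 100 ng/mL for 30 min; lysates split onto three PVDF blots probed for phospho/total Stat3, pSer473/total Akt, and phospho/total Stat5.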

[4] = molecular target: T1, Signal transducer and activator of transcription 3; experiment: Inhibition of SH2 domain of Stat3 constitutive phosphorylation at Tyr705 in human MDA-MB-468 cells at 5 uM after 2 hrs by fluorescence immunohistochemical analysis; format: cell-based
How it was run: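 MDA-MB-468 cells on slides treated with 5 μM prodrug or DMSO for 2 h, fixed in 4% paraformaldehyde, permeabilized with 0.5% Triton X-100, blocked in 3% BSA, stained with anti-pTyr705 Stat3 and Alexa Fluor 594 secondary; confocal imaging at fixed microscope settings.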

[5] = molecular target: T1, Signal transducer and activator of transcription 3; experiment: Inhibition of SH2 domain of Stat3 constitutive phosphorylation at Tyr705 in human MDA-MB-468 cells at 5 uM after 8 hrs by Western blotting; format: cell-based
How it was run: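 MDA-MB-468 cells given a single 5 μM prodrug dose and harvested at set times; pTyr705 and total Stat3 by Western blot of 12 μg lysate protein on 8% SDS-PAGE.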

[6] = molecular target: T1, Signal transducer and activator of transcription 3; experiment: Inhibition of SH2 domain of Stat3 constitutive phosphorylation at Tyr705 in human MDA-MB-468 cells at 0.1 uM after 2 hrs by Western blotting; format: cell-based
How it was run: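 MDA-MB-468 cells (4×10^5/well, DMEM 10% FCS, overnight) given prodrug from freshly made 10 mM DMSO stock for 2 h. Lysates in Hepes pH 7.4 Triton buffer with phosphatase/protease inhibitors; 12 μg protein on 8% SDS-PAGE, PVDF, probed for pStat3 Y705 by ECL, then stripped and reprobed for total Stat3.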

[7] = molecular target: T2, Signal transducer and activator of transcription 5A (Homo sapiens) (UniProt P42229); experiment: Inhibition of EGF-induced SH2 domain of Stat5 phosphorylation at Tyr694 in human MDA-MB-468 cells at 5 uM treated 1.5 hrs before EGF challenge measured after 30 mins by Western blotting; format: cell-based; how it was run: as §2
T2 sequence (whole entry): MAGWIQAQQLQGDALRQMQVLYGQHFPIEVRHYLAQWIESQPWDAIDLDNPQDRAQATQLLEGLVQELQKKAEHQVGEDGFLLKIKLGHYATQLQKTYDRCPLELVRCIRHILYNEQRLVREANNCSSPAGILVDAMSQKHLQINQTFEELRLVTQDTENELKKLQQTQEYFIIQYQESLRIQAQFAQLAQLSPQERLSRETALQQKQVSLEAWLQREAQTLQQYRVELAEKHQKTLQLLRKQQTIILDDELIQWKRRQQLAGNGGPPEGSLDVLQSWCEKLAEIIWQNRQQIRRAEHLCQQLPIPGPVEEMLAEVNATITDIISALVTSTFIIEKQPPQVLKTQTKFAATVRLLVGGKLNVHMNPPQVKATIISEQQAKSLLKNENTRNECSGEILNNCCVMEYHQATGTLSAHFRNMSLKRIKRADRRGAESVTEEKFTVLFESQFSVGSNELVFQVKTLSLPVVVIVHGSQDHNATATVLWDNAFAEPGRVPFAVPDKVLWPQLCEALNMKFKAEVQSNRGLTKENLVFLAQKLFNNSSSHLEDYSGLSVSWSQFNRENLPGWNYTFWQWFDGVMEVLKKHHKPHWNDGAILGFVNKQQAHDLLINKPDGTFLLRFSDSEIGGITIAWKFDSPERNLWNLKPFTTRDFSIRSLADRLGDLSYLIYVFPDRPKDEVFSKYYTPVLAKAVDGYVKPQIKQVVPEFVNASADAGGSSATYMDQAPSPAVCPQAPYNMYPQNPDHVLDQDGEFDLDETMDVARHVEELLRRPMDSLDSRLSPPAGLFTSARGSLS

NCI-H520 = experiment: Cytotoxicity against human NCI-H520 cells assessed as cell growth inhibition at 5 to 10 uM after 72 hrs by MTT assay; format: functional
How it was run: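 Cell lines with constitutive Stat3 phosphorylation (melanoma, NSCLC) exposed to prodrug at 5–10 μM. Percent growth inhibition recorded.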

[8] = molecular target: T3, Signal transducer and activator of transcription 1-alpha/beta (Homo sapiens) (UniProt P42224); experiment: Inhibition of IFN-gamma-induced Stat1 phosphorylation at Tyr701 in human MDA-MB-468 cells treated 1.5 hrs before IFN-gamma challenge measured after 30 mins by Western blotting; format: cell-based
T3 sequence (whole entry): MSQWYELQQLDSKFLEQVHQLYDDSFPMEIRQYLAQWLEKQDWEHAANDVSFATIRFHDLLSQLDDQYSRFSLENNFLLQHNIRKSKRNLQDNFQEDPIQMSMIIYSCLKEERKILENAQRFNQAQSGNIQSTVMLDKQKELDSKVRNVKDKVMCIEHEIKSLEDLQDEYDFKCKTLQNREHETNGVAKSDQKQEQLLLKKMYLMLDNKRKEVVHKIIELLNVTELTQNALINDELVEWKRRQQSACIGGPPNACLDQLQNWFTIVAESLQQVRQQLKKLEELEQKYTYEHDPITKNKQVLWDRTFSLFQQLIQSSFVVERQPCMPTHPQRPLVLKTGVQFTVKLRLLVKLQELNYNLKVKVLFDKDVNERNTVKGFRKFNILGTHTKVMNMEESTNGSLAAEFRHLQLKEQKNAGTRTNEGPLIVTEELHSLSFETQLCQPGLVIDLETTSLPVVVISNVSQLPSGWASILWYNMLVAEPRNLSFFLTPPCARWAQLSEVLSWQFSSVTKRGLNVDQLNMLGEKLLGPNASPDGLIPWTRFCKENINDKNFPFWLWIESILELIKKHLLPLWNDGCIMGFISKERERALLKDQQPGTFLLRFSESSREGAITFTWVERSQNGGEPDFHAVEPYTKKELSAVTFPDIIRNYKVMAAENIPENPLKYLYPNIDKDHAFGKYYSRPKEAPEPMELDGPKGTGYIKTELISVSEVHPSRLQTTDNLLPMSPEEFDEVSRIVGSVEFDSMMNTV
How it was run: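 MDA-MB-468 cells exposed to rising prodrug concentrations for 1.5 h, then interferon γ 25 ng/mL for 30 min; Western blot for pTyr701 and total Stat1.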

[9] = molecular target: G1/S-specific cyclin-D1 (Homo sapiens) (UniProt P24385); experiment: Inhibition of Cyclin D1 in human HCC-827 cells at 5 uM after up to 24 hrs by Western blotting; format: cell-based
Chain of G1/S-specific cyclin-D1 (Homo sapiens) (P24385 whole entry): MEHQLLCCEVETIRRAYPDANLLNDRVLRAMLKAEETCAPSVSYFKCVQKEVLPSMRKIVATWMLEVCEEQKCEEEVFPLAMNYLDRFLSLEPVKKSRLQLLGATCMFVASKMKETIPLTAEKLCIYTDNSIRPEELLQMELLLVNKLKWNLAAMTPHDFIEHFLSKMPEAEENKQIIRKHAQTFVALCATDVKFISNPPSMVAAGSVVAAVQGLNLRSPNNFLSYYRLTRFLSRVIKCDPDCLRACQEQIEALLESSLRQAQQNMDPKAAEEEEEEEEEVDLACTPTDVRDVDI

T1 sequence (P40763 whole entry, the tested form may be a part): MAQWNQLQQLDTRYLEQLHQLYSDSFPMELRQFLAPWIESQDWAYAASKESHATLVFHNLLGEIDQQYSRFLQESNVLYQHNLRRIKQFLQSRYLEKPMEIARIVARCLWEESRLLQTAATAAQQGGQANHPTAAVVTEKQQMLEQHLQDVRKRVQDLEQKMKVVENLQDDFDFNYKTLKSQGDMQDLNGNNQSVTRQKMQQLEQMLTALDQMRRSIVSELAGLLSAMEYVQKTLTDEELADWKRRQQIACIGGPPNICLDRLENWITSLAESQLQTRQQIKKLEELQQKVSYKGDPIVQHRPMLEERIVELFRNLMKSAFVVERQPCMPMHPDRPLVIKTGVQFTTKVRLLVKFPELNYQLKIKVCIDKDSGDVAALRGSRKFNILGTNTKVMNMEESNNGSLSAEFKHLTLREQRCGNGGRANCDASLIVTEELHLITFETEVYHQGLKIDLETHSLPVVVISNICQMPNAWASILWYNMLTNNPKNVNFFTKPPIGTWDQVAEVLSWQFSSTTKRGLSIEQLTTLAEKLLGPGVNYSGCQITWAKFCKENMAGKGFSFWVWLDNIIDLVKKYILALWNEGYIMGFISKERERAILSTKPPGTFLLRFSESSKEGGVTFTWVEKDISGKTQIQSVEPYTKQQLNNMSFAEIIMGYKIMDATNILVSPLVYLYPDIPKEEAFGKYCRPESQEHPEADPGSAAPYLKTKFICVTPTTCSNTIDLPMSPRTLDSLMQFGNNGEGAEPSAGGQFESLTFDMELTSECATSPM

inhibition [1]: Active
inhibition [2]: Active
inhibition [3]: Active
inhibition [4]: Active
inhibition [5]: Active
inhibition [6]: Active
inhibition [7]: inactive
inhibition [8]: Dose-dependent effect
inhibition [9]: inactive
SMILES: C/C(=C\C(=O)N[C@H]1CCc2cccc3c2N(C1=O)[C@H](C(=O)N[C@H](C)CCC(N)=O)C3)c1ccc(C(F)(F)P(=O)(OCOC(=O)C(C)(C)C)OCOC(=O)C(C)(C)C)cc1
growth inhibition (GI) (NCI-H520): <20%
